Assay results gathered from unrelated publications.
Lines come from different studies, so protocols differ.
Read-out: enzyme activity
Action: inhibitor
SRC: Proto-oncogene tyrosine-protein kinase Src (SRC, Homo sapiens, UniProt P12931)
SRC T341M: Proto-oncogene tyrosine-protein kinase Src (SRC, Homo sapiens, UniProt P12931, T341M)

| Compound | target | test | setting | remaining activity |
| --- | --- | --- | --- | --- |
| CCN(CC)c1ccc(C2=NNC(=O)CC2C)cc1[N+](=O)[O-] (stereo not drawn) | SRC |  | 10 µM | 94% |
| O=C(Nc1cnn(-c2csc(C(=O)NC3COC3)c2)c1)Nc1ccccc1Cl | SRC |  | 5 µM | 91.1% |
| CC(C)(C)c1nc2c(s1)c1nc(N)ncc1c1ccc(NS(=O)(=O)c3c(F)cccc3F)c(F)c12 | SRC | radiometric | 1 µM | 89% |
| Nc1nc(Nc2ccccc2)sc1C(=O)c1c(F)cccc1F | SRC |  | 10 µM | 47% |
| Oc1cccc(-c2nc(N3CCOCC3)c3oc4ncccc4c3n2)c1 | SRC |  | 10 µM | 99% |
| CCCOc1ccc(OC)c(F)c1C(=O)c1ccc(C(=O)N[C@@H]2CNC[C@H]2NC(=O)c2ccc3[nH]ncc3c2)cc1 | SRC T341M |  | 10 µM | 53% |
| Cn1c(=O)n(-c2ccc(C(C)(C)C#N)cc2)c2c3cc(-c4cnc5ccccc5c4)ccc3ncc21 | SRC |  | 10 µM | 121% |
| Cc1[nH]c(/C=C2\C(=O)Nc3ccc(F)cc32)c(C)c1C(=O)N[C@H]1CCN(C(=O)N(C)C)C1 | SRC |  | 0.1 µM | 109% |
| Cc1ccc(NC(=O)c2ccc(C)c(C(F)(F)F)c2)cc1C#Cc1nn(C2CCC(O)CC2)c2ncnc(N)c12 (stereo not drawn) | SRC T341M |  | 10 µM | 20% |
| Cc1ccc(C(=O)Nc2ccc(CN3CCN(C)CC3)c(C(F)(F)F)c2)cc1C#Cc1cnc2cccnn12 | SRC |  | 23.5 nM | 12% |
| Nc1nc(NC2CCCCC2)sc1C(=O)c1ccccc1 | SRC |  | 10 µM | 99% |
| COc1cc(Nc2cnc(C#N)c(O[C@H](C)CN(C)C)n2)ncc1-c1cnn(C)c1 | SRC | radiometric | 1 µM | 81% |
